This note sets out measurements from ChEMBL document CHEMBL1138306, “New antioxidant polyphenols from the medicinal mushroom Inonotus obliquus” (Bioorg Med Chem Lett, 2007).

The IC50 is the concentration at which inhibition is half-maximal.

Holding throughout (format): functional
Assay [1] in a line: Ratio of IC50 for drug to trolox for ABTS radical scavenging activity. The procedure, abridged: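 ABTS radical cation made from 7 mM aqueous ABTS stock reacted with 2.45 mM potassium persulfate, left 12 h in the dark. Radical solution mixed with samples in ethanol. Absorbance read at 734 nm up to 6 min after mixing. IC50 expressed relative to trolox.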
Assay [2] in a line: Ratio of IC50 for drug to trolox for DPPH radical scavenging activity. On the technique in general: The DPPH test is a chemical assay of radical scavenging.
Assay [3] is described as follows: Antioxidant activity assessed as superoxide radical scavenging activity by xanthine oxidase method. Summed up: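 Superoxide generated by xanthine/xanthine oxidase in 50 mM potassium phosphate buffer (pH 7.8) containing 1 mM EDTA, 0.04 mM NBT, 0.18 mM xanthine and 250 mU/mL xanthine oxidase. Samples tested at a series of concentrations. Incubation 30 min at 37 C in the dark. Superoxide reduction of NBT to blue formazan used as read-out. IC50 determined.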

As for `O=C1C=C(/C=C/c2ccc(O)c(O)c2)OC12C(c1cc3oc(=O)c4cc(O)c(O)cc4c3c(=O)o1)=Cc1cc(O)c(O)cc12` (stereo unspecified) [PHELLIGRIDIN G], the Ratio IC50 worked out at 0.43 in assay [1] and 1.48 in assay [2]. Also, the concentration for half-maximal inhibition (IC50) in assay [3] is 92.3 µM.
For `O=c1oc2cc(/C=C/c3ccc(O)c(O)c3)oc(=O)c2c2cc(O)c(O)cc12` [PHELLIGRIDIN D] the same measures were 0.33, 1.51 and 85.5 µM.
On to `O=c1oc(/C=C/c2ccc(O)c(O)c2)cc(O)c1-c1cc(O)c(O)cc1/C=C/c1cc2oc(=O)c3cc(O)c(O)cc3c2c(=O)o1` [PHELLIGRIDIN I], for which the Ratio IC50 in assay [1] stood at 0.43; in assay [2], 1.45. The IC50 in assay [3] was determined as 93.6 µM.
Taken in the same sequence, the figures for `CC(=O)C1(O)C(c2cc3oc(=O)c4cc(O)c(O)cc4c3c(=O)o2)=Cc2cc(O)c(O)cc21` (stereo unspecified) were 0.58, 1.42 and 90.8 µM.
Taken in the same sequence, the figures for `O=C(O)/C=C/c1ccc(O)c(O)c1` [CAFFEIC ACID] were 0.66, 0.41 and 10.2 µM.
Taken in the same sequence, the figures for `CC1=CC(=O)C2(O1)C(c1cc3oc(=O)c4cc(O)c(O)cc4c3c(=O)o1)=Cc1cc(O)c(O)cc12` (stereo unspecified) [PHELLIGRIDIN E] were 0.4, 1.57 and 120 µM.
For `Cc1cc(=O)cc(-c2cc(O)c(O)cc2-c2c(O)cc(/C=C/c3ccc(O)c(O)c3)oc2=O)o1`, the values for the Ratio IC50 in assay [1] and in assay [2] were 0.65 and 0.82, respectively. Besides, the IC50 in assay [3] amounted to 97.6 µM.
